ChEMBL document CHEMBL1268949, “3D QSAR study, synthesis, and in vitro evaluation of (+)-5-FBVM as potential PET radioligand for the vesicular acetylcholine transporter (VAChT)” (Bioorg Med Chem, 2010)

Assays:
[1] = molecular target: T1, Vesicular acetylcholine transporter (Rattus norvegicus, UniProt Q62666); assay: Displacement of (-)-[3H]vesamicol from rat VAChT expressed in rat PC12 cells after 60 mins; type: cell-based, PC-12
T1 sequence (Q62666 whole entry): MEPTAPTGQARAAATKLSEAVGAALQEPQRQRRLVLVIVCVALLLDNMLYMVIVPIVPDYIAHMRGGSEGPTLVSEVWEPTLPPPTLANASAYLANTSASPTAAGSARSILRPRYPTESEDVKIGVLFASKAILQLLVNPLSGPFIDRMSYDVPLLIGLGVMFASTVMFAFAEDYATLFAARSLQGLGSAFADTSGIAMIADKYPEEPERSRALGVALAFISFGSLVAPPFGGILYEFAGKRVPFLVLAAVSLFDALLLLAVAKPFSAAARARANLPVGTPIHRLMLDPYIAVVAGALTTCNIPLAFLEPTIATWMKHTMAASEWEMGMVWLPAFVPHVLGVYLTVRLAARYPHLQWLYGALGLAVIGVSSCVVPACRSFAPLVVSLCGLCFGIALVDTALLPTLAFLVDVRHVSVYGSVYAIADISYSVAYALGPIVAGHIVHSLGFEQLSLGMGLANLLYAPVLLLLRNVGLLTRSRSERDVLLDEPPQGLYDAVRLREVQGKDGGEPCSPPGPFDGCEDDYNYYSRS
In short: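 Displacement of (−)-[3H]vesamicol was run on homogenates of PC12 cells stably transfected with rat VAChT. (−)-Vesamicol in excess defined non-specific binding, and bound ligand was collected by filtration on a cell harvester. Triplicates, at least three times; IC50 by computational non-linear regression.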

Rattus norvegicus = species on record: Rattus norvegicus; assay: Selectivity ratio of Ki for sigma 1 receptor in rat cortical membranes to Ki for rat VAChT; type: cell membranes; settings: Membrane
[2] = molecular target: Sigma non-opioid intracellular receptor 1 (Rattus norvegicus, UniProt Q9R0C9); assay: Displacement of (-)-[3H]pentazocine from sigma 1 receptor in rat cortical membranes after 120 mins; type: cell membranes, Membrane
Chain of Sigma non-opioid intracellular receptor 1 (Q9R0C9 whole entry): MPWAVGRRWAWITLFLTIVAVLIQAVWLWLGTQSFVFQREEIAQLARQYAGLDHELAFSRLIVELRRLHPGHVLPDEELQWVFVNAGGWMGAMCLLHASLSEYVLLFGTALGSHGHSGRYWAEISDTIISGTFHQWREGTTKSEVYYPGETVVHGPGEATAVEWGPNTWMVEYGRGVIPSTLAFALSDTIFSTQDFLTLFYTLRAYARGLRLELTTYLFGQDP
In short: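 Radioligand displacement on rat cortical membrane homogenates with (−)-[3H]pentazocine (1070 GBq/mmol), in 50 mM TRIS–HCl pH 7.4 at room temperature. Each assay was run in triplicate at least three times, and IC50 was estimated by non-linear regression.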

[3] = Displacement of (-)-[3H]DTG from sigma 2 receptor in rat liver membranes after 120 mins; type: cell membranes, Membrane

Ki [1] [µM] | Ratio Ki (Rattus norvegicus) | Ki [2] [µM] | Ki [3] [µM] | Structure (SMILES)
0.0569 | 4.7 | 0.269 |  | O[C@H]1Cc2cccc(OCCF)c2C[C@@H]1N1CCC(c2ccccc2)CC1
0.0406 | 16 | 0.652 |  | Nc1cccc2c1CC(N1CCC(c3ccccc3)CC1)C(O)C2 (racemic)
0.00695 | 5.48 | 0.0381 | 0.526 | O[C@H]1Cc2cccc(F)c2C[C@@H]1N1CCC(c2ccccc2)CC1
0.0158 | 17 | 0.266 |  | O[C@@H]1Cc2cccc(I)c2C[C@H]1N1CCC(c2ccccc2)CC1 (racemic)
0.0109 | 1.21 | 0.0132 | 0.229 | OC1Cc2cccc(F)c2CC1N1CCC(c2ccccc2)CC1 (racemic)
0.0196 | 10.7 | 0.209 |  | O[C@@H]1Cc2cccc(OCCF)c2C[C@H]1N1CCC(c2ccccc2)CC1
0.00368 | 0.97 | 0.00357 | 0.252 | O[C@@H]1Cc2cccc(F)c2C[C@H]1N1CCC(c2ccccc2)CC1
